Experimental data reported in ChEMBL document CHEMBL1140929, “Synthesis and evaluation of 18F-labeled 2-phenylbenzothiazoles as positron emission tomography imaging agents for amyloid plaques in Alzheimer's disease” (J Med Chem, 2009).

Legend:
[1] = Biodistribution in NMRI mouse cerebrum assessed per gram of tissue at 3.7 MBq/mL, iv after 2 mins by gamma counting; format: ADME, organism-based; details: in vivo
In short: (§1)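 Male NMRI mice (30-40 g) anaesthetised with 0.1 mL ip Hypnorm (fentanyl citrate 63 µg/mL, fluanisone 2 mg/mL). Each received 0.1 mL of HPLC-purified 18F tracer, diluted in 0.9% NaCl to 3.7 MBq/mL (ethanol ≤10%, THF ≤0.02%), via tail vein. Killed by decapitation at 2 or 60 min; blood and organs weighed and γ-counted. Background-corrected, expressed as %ID or %ID/g.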

[2] = system: Heart; test: Biodistribution in NMRI mouse heart assessed per gram of tissue at 3.7 MBq/mL, iv after 2 mins by gamma counting; format: ADME, organism-based; details: in vivo; in short: as §1
[3] = system: Heart; test: Biodistribution in NMRI mouse heart at 3.7 MBq/mL, iv after 60 mins by gamma counting; format: ADME, organism-based; details: in vivo, 1 h; in short: as §1
[4] = system: Kidney; test: Biodistribution in NMRI mouse kidney at 3.7 MBq/mL, iv after 60 mins by gamma counting; format: ADME, organism-based; details: in vivo, 1 h; in short: as §1
[5] = system: Kidney; test: Biodistribution in NMRI mouse kidney assessed per gram of tissue at 3.7 MBq/mL, iv after 2 mins by gamma counting; format: ADME, organism-based; details: in vivo; in short: as §1
[6] = system: Liver; test: Biodistribution in NMRI mouse liver at 3.7 MBq/mL, iv after 60 mins by gamma counting; format: ADME, organism-based; details: in vivo, 1 h; in short: as §1
[7] = system: Lung; test: Biodistribution in NMRI mouse lung assessed per gram of tissue at 3.7 MBq/mL, iv after 2 mins by gamma counting; format: ADME, organism-based; details: in vivo; in short: as §1
[8] = system: Kidney; test: Biodistribution in NMRI mouse kidney at 3.7 MBq/mL, iv after 2 mins by gamma counting; format: ADME, organism-based; details: in vivo; in short: as §1
[9] = system: Liver; test: Biodistribution in NMRI mouse liver assessed per gram of tissue at 3.7 MBq/mL, iv after 60 mins by gamma counting; format: ADME, organism-based; details: in vivo, 1 h; in short: as §1
[10] = Biodistribution in NMRI mouse spleen/pancreas at 3.7 MBq/mL, iv after 2 mins by gamma counting; format: ADME, organism-based; details: in vivo; in short: as §1
[11] = system: Liver; test: Biodistribution in NMRI mouse liver at 3.7 MBq/mL, iv after 2 mins by gamma counting; format: ADME, organism-based; details: in vivo; in short: as §1
[12] = system: Lung; test: Biodistribution in NMRI mouse lung at 3.7 MBq/mL, iv after 2 mins by gamma counting; format: ADME, organism-based; details: in vivo
[13] = system: Cerebellum; test: Biodistribution in NMRI mouse cerebellum assessed per gram of tissue at 3.7 MBq/mL, iv after 60 mins by gamma counting; format: ADME, organism-based; details: in vivo, 1 h; in short: as §1
[14] = system: Blood; test: Biodistribution in NMRI mouse blood assessed per gram of tissue at 3.7 MBq/mL, iv after 2 mins by gamma counting; format: ADME, organism-based; details: in vivo; in short: as §1
[15] = Biodistribution in NMRI mouse spleen/pancreas assessed per gram of tissue at 3.7 MBq/mL, iv after 60 mins by gamma counting; format: ADME, organism-based; details: in vivo, 1 h; in short: as §1
[16] = system: Cerebellum; test: Biodistribution in NMRI mouse cerebellum at 3.7 MBq/mL, iv after 60 mins by gamma counting; format: ADME, organism-based; details: in vivo, 1 h; in short: as §1
[17] = Biodistribution in NMRI mouse urine at 3.7 MBq/mL, iv after 60 mins by gamma counting; format: ADME, organism-based; details: in vivo, 1 h; in short: as §1
[18] = system: Heart; test: Biodistribution in NMRI mouse heart at 3.7 MBq/mL, iv after 2 mins by gamma counting; format: ADME, organism-based; details: in vivo; in short: as §1
[19] = system: Heart; test: Biodistribution in NMRI mouse heart assessed per gram of tissue at 3.7 MBq/mL, iv after 60 mins by gamma counting; format: ADME, organism-based; details: in vivo, 1 h; in short: as §1
[20] = system: Blood; test: Biodistribution in NMRI mouse blood at 3.7 MBq/mL, iv after 2 mins by gamma counting; format: ADME, organism-based; details: in vivo; in short: as §1
[21] = system: Blood; test: Biodistribution in NMRI mouse blood at 3.7 MBq/mL, iv after 60 mins by gamma counting; format: ADME, organism-based; details: in vivo, 1 h; in short: as §1
[22] = system: Cerebellum; test: Biodistribution in NMRI mouse cerebellum at 3.7 MBq/mL, iv after 2 mins by gamma counting; format: ADME, organism-based; details: in vivo; in short: as §1
[23] = system: Lung; test: Biodistribution in NMRI mouse lung assessed per gram of tissue at 3.7 MBq/mL, iv after 60 mins by gamma counting; format: ADME, organism-based; details: in vivo, 1 h; in short: as §1
[24] = system: Kidney; test: Biodistribution in NMRI mouse kidney assessed per gram of tissue at 3.7 MBq/mL, iv after 60 mins by gamma counting; format: ADME, organism-based; details: in vivo, 1 h; in short: as §1
[25] = system: Stomach; test: Biodistribution in NMRI mouse stomach at 3.7 MBq/mL, iv after 60 mins by gamma counting; format: ADME, organism-based; details: in vivo, 1 h; in short: as §1
[26] = Biodistribution in NMRI mouse spleen/pancreas at 3.7 MBq/mL, iv after 60 mins by gamma counting; format: ADME, organism-based; details: in vivo, 1 h; in short: as §1
[27] = Biodistribution in NMRI mouse cerebrum assessed per gram of tissue at 3.7 MBq/mL, iv after 60 mins by gamma counting; format: ADME, organism-based; details: in vivo, 1 h; in short: as §1
[28] = Biodistribution in NMRI mouse cerebrum at 3.7 MBq/mL, iv after 60 mins by gamma counting; format: ADME, organism-based; details: in vivo, 1 h; in short: as §1
[29] = Biodistribution in NMRI mouse cerebrum at 3.7 MBq/mL, iv after 2 mins by gamma counting; format: ADME, organism-based; details: in vivo; in short: as §1
[30] = system: Cerebellum; test: Biodistribution in NMRI mouse cerebellum assessed per gram of tissue at 3.7 MBq/mL, iv after 2 mins by gamma counting; format: ADME, organism-based; details: in vivo; in short: as §1
[31] = system: Stomach; test: Biodistribution in NMRI mouse stomach at 3.7 MBq/mL, iv after 2 mins by gamma counting; format: ADME, organism-based; details: in vivo; in short: as §1
[32] = system: Blood; test: Biodistribution in NMRI mouse blood assessed per gram of tissue at 3.7 MBq/mL, iv after 60 mins by gamma counting; format: ADME, organism-based; details: in vivo, 1 h; in short: as §1
[33] = system: Intestine; test: Biodistribution in NMRI mouse intestine at 3.7 MBq/mL, iv after 60 mins by gamma counting; format: ADME, organism-based; details: in vivo, 1 h; in short: as §1
[34] = Biodistribution in NMRI mouse urine at 3.7 MBq/mL, iv after 2 mins by gamma counting; format: ADME, organism-based; details: in vivo; in short: as §1
[35] = system: Lung; test: Biodistribution in NMRI mouse lung at 3.7 MBq/mL, iv after 60 mins by gamma counting; format: ADME, organism-based; details: in vivo, 1 h; in short: as §1
[36] = Biodistribution in NMRI mouse spleen/pancreas assessed per gram of tissue at 3.7 MBq/mL, iv after 2 mins by gamma counting; format: ADME, organism-based; details: in vivo; in short: as §1
[37] = system: Liver; test: Biodistribution in NMRI mouse liver assessed per gram of tissue at 3.7 MBq/mL, iv after 2 mins by gamma counting; format: ADME, organism-based; details: in vivo; in short: as §1
[38] = system: Intestine; test: Biodistribution in NMRI mouse intestine at 3.7 MBq/mL, iv after 2 mins by gamma counting; format: ADME, organism-based; details: in vivo; in short: as §1
[39] = target: Amyloid-beta precursor protein (Homo sapiens, UniProt P05067); test: Displacement of [125I]IMPY from beta-amyloid plaques in Alzheimer's disease patient brain homogenate; format: tissue-based
Sequence of Amyloid-beta precursor protein (P05067 whole entry): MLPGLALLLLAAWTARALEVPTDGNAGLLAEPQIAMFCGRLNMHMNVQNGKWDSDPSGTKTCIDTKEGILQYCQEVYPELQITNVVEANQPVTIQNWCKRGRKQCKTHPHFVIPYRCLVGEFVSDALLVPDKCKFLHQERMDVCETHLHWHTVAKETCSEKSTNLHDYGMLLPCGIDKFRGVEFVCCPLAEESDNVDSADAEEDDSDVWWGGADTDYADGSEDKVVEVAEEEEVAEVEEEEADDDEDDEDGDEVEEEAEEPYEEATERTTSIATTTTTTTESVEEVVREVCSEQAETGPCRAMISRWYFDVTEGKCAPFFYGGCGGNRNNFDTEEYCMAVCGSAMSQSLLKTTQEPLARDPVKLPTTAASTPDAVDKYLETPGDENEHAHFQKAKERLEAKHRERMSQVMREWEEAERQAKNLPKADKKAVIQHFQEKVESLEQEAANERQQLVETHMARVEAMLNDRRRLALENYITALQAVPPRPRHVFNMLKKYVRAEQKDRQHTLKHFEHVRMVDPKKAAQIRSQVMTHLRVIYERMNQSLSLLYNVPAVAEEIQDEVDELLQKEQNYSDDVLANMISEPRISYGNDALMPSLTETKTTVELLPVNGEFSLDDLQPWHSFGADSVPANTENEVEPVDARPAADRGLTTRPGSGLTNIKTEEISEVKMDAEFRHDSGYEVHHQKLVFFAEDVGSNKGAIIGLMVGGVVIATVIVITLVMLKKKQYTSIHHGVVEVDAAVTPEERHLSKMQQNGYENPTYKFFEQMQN

| Drug uptake [1] [% ID/g] | Drug uptake [2] [% ID/g] | Drug uptake [3] [%ID] | Drug uptake [4] [%ID] | Drug uptake [5] [% ID/g] | Drug uptake [6] [%ID] | Drug uptake [7] [% ID/g] | Drug uptake [8] [%ID] | Drug uptake [9] [% ID/g] | Drug uptake [10] [%ID] | Drug uptake [11] [%ID] | Drug uptake [13] [% ID/g] | Drug uptake [14] [% ID/g] | Drug uptake [15] [% ID/g] | Drug uptake [16] [%ID] | Drug uptake [17] [%ID] | Drug uptake [18] [%ID] | Drug uptake [19] [% ID/g] | Drug uptake [20] [%ID] | Drug uptake [21] [%ID] | Structure (SMILES) | other results |
| --- | --- | --- | --- | --- | --- | --- | --- | --- | --- | --- | --- | --- | --- | --- | --- | --- | --- | --- | --- | --- | --- |
| 4.7 | 5.8 | 0.1 | 5.9 | 12.6 | 24.6 | 28.1 | 7 | 11.9 | 1.2 | 28.1 | 0.76 | 4 | 1.8 | 0.08 | 11.3 | 0.9 | 1.3 | 10 | 3.3 | Oc1ccc2nc(-c3ccc([18F])cc3)sc2c1 | Drug uptake [12]: 7.6 %ID; Drug uptake [22]: 0.55 %ID; Drug uptake [23]: 5.5 % ID/g; Drug uptake [24]: 11.8 % ID/g; Drug uptake [25]: 0.5 %ID; Drug uptake [26]: 0.5 %ID; Drug uptake [27]: 0.57 % ID/g; Drug uptake [28]: 0.16 %ID; Drug uptake [29]: 1.35 %ID; Drug uptake [30]: 5.13 % ID/g; Drug uptake [31]: 1.1 %ID; Drug uptake [32]: 1.3 % ID/g; Drug uptake [33]: 36.7 %ID; Drug uptake [34]: 0.1 %ID; Drug uptake [35]: 1.5 %ID; Drug uptake [36]: 4 % ID/g; Drug uptake [37]: 13.3 % ID/g; Drug uptake [38]: 7.1 %ID |
|  |  |  |  |  |  |  |  |  |  |  |  |  |  |  |  |  |  |  |  | O=C(O)c1ccc2nc(-c3ccc(F)cc3)sc2c1 | Ki [39]: > 4000 nM |
|  |  |  |  |  |  |  |  |  |  |  |  |  |  |  |  |  |  |  |  | Cc1ccc2nc(-c3ccc(F)cc3)sc2c1 | Ki [39]: 5.7 nM |
| 5.1 | 3.9 | 0.1 | 9.4 | 13.9 | 13.6 | 9.9 | 8.6 | 6.7 | 1.3 | 19.9 | 0.68 | 2 | 0.4 | 0.07 | 16.9 | 0.8 | 0.6 | 4.9 | 4.4 | COc1ccc2nc(-c3ccc([18F])cc3)sc2c1 | Drug uptake [22]: 0.56 %ID; Drug uptake [23]: 2.1 % ID/g; Drug uptake [24]: 14.2 % ID/g; Drug uptake [25]: 1.2 %ID; Drug uptake [26]: 0.2 %ID; Drug uptake [27]: 0.43 % ID/g; Drug uptake [28]: 0.13 %ID; Drug uptake [29]: 1.57 %ID; Drug uptake [30]: 5.12 % ID/g; Drug uptake [31]: 1.1 %ID; Drug uptake [32]: 1.7 % ID/g; Drug uptake [33]: 34.3 %ID; Drug uptake [34]: 0.2 %ID; Drug uptake [35]: 0.6 %ID; Drug uptake [36]: 4.1 % ID/g; Drug uptake [37]: 9.9 % ID/g; Drug uptake [38]: 8.4 %ID |
| 3.6 | 4.2 | 0.3 | 4.8 | 19.9 | 9.8 | 3.6 | 10.3 | 5 | 0.6 | 15.6 | 0.31 | 3.1 | 0.7 | 0.03 | 24.4 | 0.6 | 2.1 | 7.9 | 2.7 | [11CH3]Nc1ccc(-c2nc3ccc(O)cc3s2)cc1 [PITTSBURGH COMPOUND B] | Drug uptake [12]: 0.9 %ID; Drug uptake [22]: 0.17 %ID; Drug uptake [23]: 1.3 % ID/g; Drug uptake [24]: 9.1 % ID/g; Drug uptake [25]: 0.3 %ID; Drug uptake [26]: 0.1 %ID; Drug uptake [27]: 0.6 % ID/g; Drug uptake [28]: 0.18 %ID; Drug uptake [29]: 1.08 %ID; Drug uptake [30]: 1.6 % ID/g; Drug uptake [31]: 1.1 %ID; Drug uptake [32]: 1.1 % ID/g; Drug uptake [33]: 42.5 %ID; Drug uptake [34]: 0.2 %ID; Drug uptake [35]: 0.3 %ID; Drug uptake [36]: 4.7 % ID/g; Drug uptake [37]: 7.9 % ID/g; Drug uptake [38]: 12 %ID |
